Data as given in ChEMBL document CHEMBL6177924, “Synthesis and antifungal evaluation of new azole derivatives containing 1,2,3-triazole” (RSC Med Chem, 2025).
Values after ≈ are worked out from the molar mass of the structure shown. Active and inactive are the calls of the source. No cut-off for these calls is given here.

Tests used:
[1] = tested on: Candida albicans; assay: Antifungal activity against Candida albicans assessed as inhibition of mycelia formation at 0.27 to 1.06 microg/ml measured after 4 to 8 hrs by inverted microscopic analysis; format: functional, organism-based; conditions: dose 0.27-1.06 µg/ml, time 4-8 hrs
Method in brief: (§1)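 Hyphae were induced in SD+10% FBS or in Spider medium. Log-phase cells at 1×10^5 CFU/mL final, 1 mL per well in 24-well plates, 3 wells per group. Drug at 0.27, 0.53 or 1.06 µg/mL, fluconazole, or no-drug control. Incubated at 30 °C; hyphal formation observed and photographed by inverted microscope at 4 h and 8 h.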

[2] = tested on: Candida albicans; assay: Induction of morphological changes in Candida albicans assessed as loose distribution of cytoplasm at 0.53 microg/ml incubated for 16 to 24 hrs by transmission electron microscopic analysis; format: functional, organism-based; conditions: dose 0.53 µg/ml, time 16-24 hrs
Method in brief: (§2)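 C. albicans at 5×10^5 CFU/mL in SDB shaken with drug (0.27, 0.53, 1.06 µg/mL), fluconazole or no drug at 30 °C, 150 r/min, for 16-24 h. Pellets washed with PBS and fixed in cold 3% paraformaldehyde/2.5% glutaraldehyde at 4 °C, then 1% OsO4. Dehydrated in acetone and embedded in Epon-812. 60-90 nm sections stained with uranyl acetate and lead citrate, imaged by TEM.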

[3] = tested on: Cell membrane; assay: Induction of cell membrane permeability in Candida albicans assessed as increase in red fluorescence incubated for 16 to 24 hrs by PI staining based fluorescence microscopic analysis; format: subcellular; conditions: time 16-24 hrs
Method in brief: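 C. albicans at 1×10^5 CFU/mL in SDB grown with drug (0.27, 0.53, 1.06 µg/mL), fluconazole or no drug at 30 °C, 150 r/min, for 16-24 h. Cells washed and resuspended in PBS at 2×10^6 CFU/mL. Stained with propidium iodide (final 5 µg/mL) 30 min at room temperature in the dark, then washed. Imaged by fluorescence microscopy and fluorescence intensity measured.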

[4] = tested on: Cell membrane; assay: Induction of cell membrane permeability in Candida albicans assessed as increase in fluorescence intensity by multifunctional enzymatic assay; format: subcellular
[5] = tested on: Candida albicans; assay: Antifungal activity against Candida albicans SC5314 assessed as inhibition of fungal growth measured after 36 hrs by time-killing curve analysis; format: functional, organism-based
Method in brief: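 Log-phase C. albicans at 1×10^5 CFU/mL in SDB, 10 mL cultures with drug (0.27, 0.53, 1.06 µg/mL), fluconazole or no drug. Shaken at 150 r/min, 30 °C. Samples taken at 0, 4, 8, 12, 24, 36 and 48 h for absorbance at 630 nm, triplicate wells. Absorbance plotted against time.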

[6] = tested on: Candida albicans; assay: Antifungal activity against Candida albicans assessed as increase in pseudomycelial fungal cells at 0.27 to 1.06 microg/ml measured after 4 to 8 hrs by inverted microscopic analysis; format: functional, organism-based; conditions: dose 0.27-1.06 µg/ml, time 4-8 hrs; method in brief: as §1
[7] = tested on: Candida albicans; assay: Antibiofilm activity in Candida albicans SC5314 assessed as appearance of pseudomycelial form of fungal cells at 0.27 microg/ml measured after 24 hrs by inverted microscopic analysis; format: functional, organism-based; conditions: dose 0.27 µg/ml
Method in brief: (§3)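 Log-phase C. albicans in RPMI1640+10% FBS at 1×10^5 CFU/mL allowed to adhere in 24-well plates for 90 min at 30 °C; unattached medium removed. 1 mL medium with drug (0.27, 0.53, 1.06 µg/mL) or without drug added; 24 h at 30 °C. Biofilm stained with crystal violet 30 min, washed 3× with PBS, viewed by inverted microscope.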

[8] = tested on: Candida albicans; assay: Induction of morphological changes in Candida albicans assessed as blurred boundary between cell wall and cell membrane at 0.53 to 1.06 microg/ml incubated for 16 to 24 hrs by transmission electron microscopic analysis; format: functional, organism-based; conditions: dose 0.53-1.06 µg/ml, time 16-24 hrs; method in brief: as §2
[9] = tested on: Candida albicans; assay: Induction of morphological changes in Candida albicans assessed as normal cell wall appearance at 0.53 microg/ml incubated for 16 to 24 hrs by transmission electron microscopic analysis; format: functional, organism-based; conditions: dose 0.53 µg/ml, time 16-24 hrs; method in brief: as §2
[10] = tested on: Candida albicans; assay: Antifungal activity against Candida albicans SC5314 assessed as inhibition of fungal growth measured up to 48 hrs by time-killing curve analysis; format: functional, organism-based
Method in brief: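 Log-phase cells at 1×10^5 CFU/mL in SDB, 10 mL per group. Drug at 0.27, 0.53 or 1.06 µg/mL, plus fluconazole and untreated controls. Shaken 150 r/min at 30 °C. Samples taken at 0, 4, 8, 12, 24, 36 and 48 h and read at A630, triplicate wells. Absorbance plotted against time.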

[11] = tested on: Candida albicans; assay: Antifungal activity against Candida albicans assessed as increase in yeast fungal cells at 0.27 to 1.06 microg/ml measured after 4 to 8 hrs by inverted microscopic analysis; format: functional, organism-based; conditions: dose 0.27-1.06 µg/ml, time 4-8 hrs; method in brief: as §1
[12] = tested on: Candida albicans; assay: Antifungal activity against Candida albicans assessed as increase in pseudomycelial fungal cells with reduction in mycelial formation at 0.27 to 1.06 microg/ml measured after 8 hrs by inverted microscopic analysis; format: functional, organism-based; conditions: dose 0.27-1.06 µg/ml; method in brief: as §1
[13] = tested on: Candida albicans; assay: Antifungal activity against drug sensitive Candida albicans SC5314 assessed as inhibition of fungal growth incubated for 24 hrs by CLSI protocol based microdilution method; format: functional
Method in brief: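 Broth microdilution of log-phase C. albicans at 1×10^5 CFU/mL in Sabouraud liquid medium (SDB). Compounds serially diluted 5-fold to final 200-0.064 µg/mL, DMSO below 0.1%. Triplicate wells, 200 µL final volume, with growth, blank and fluconazole controls. Incubated 24 h at 30 °C, OD read at 630 nm; experiment repeated three times.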

[14] = tested on: Candida albicans; assay: Induction of morphological changes in Candida albicans assessed as incomplete cell wall structure at 0.53 to 1.06 microg/ml incubated for 16 to 24 hrs by transmission electron microscopic analysis; format: functional, organism-based; conditions: dose 0.53-1.06 µg/ml, time 16-24 hrs; method in brief: as §2
[15] = tested on: Candida albicans; assay: Antibiofilm activity in Candida albicans SC5314 assessed as appearance of fungal cells in yeast shape with few mycelia measured after 24 hrs by inverted microscopic analysis; format: functional, organism-based; conditions: dose 0.27-1.06 µg/ml; method in brief: as §3
[16] = tested on: Candida albicans; assay: Antibiofilm activity in Candida albicans SC5314 assessed as appearance of fungal cells in pseudomycelial shape with few mycelia measured after 24 hrs by inverted microscopic analysis; format: functional, organism-based; conditions: dose 0.27-1.06 µg/ml; method in brief: as §3
[17] = tested on: Candida albicans; assay: Antibiofilm activity in Candida albicans SC5314 assessed as sparse distribution of fungal cells at 0.53 microg/ml measured after 24 hrs by inverted microscopic analysis; format: functional, organism-based; conditions: dose 0.53 µg/ml; method in brief: as §3
[18] = tested on: Candida albicans; assay: Induction of morphological changes in Candida albicans assessed as cell enlargement at 0.53 to 1.06 microg/ml incubated for 16 to 24 hrs by transmission electron microscopic analysis; format: functional, organism-based; conditions: dose 0.53-1.06 µg/ml, time 16-24 hrs; method in brief: as §2
[19] = tested on: Candida albicans; assay: Antifungal activity against drug resistant Candida albicans SC5314-FR assessed as inhibition of fungal growth incubated for 24 hrs by CLSI protocol based microdilution method; format: functional
Method in brief: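 Fluconazole-resistant strain derived from SC5314 by fluconazole exposure. Log-phase cells at 1×10^5 CFU/mL in SDB. Drug fivefold serial dilutions, 200–0.064 µg/mL final, DMSO <0.1%, triplicate wells, 200 µL. Incubated 30 °C for 24 h and read at OD630. Growth, blank and fluconazole controls included. Run three times.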

[20] = tested on: Candida albicans; assay: Induction of morphological changes in Candida albicans assessed as blurred spacing between cell wall and cell membrane at 0.53 microg/ml incubated for 16 to 24 hrs by transmission electron microscopic analysis; format: functional, organism-based; conditions: dose 0.53 µg/ml, time 16-24 hrs; method in brief: as §2
[21] = tested on: Candida albicans; assay: Antifungal activity against Candida albicans assessed as inhibition of mycelia formation at 0.53 microg/ml measured after 4 to 8 hrs by inverted microscopic analysis; format: functional, organism-based; conditions: dose 0.53 µg/ml, time 4-8 hrs; method in brief: as §1

Compound: O=C(Cn1cc(COC(Cn2ccnc2)c2ccc(Cl)cc2Cl)nn1)c1ccc2ccccc2c1 (stereo unspecified)
- Activity [1]: Active
- Activity [2]: Active
- Activity [3]: Dose-dependent-effect
- Activity [4]: Dose-dependent-effect; Better Than That Of Fluconazole Group
- Activity [5]: Dose-dependent-effect
- Activity [6]: Active
- Activity [7]: Active
- Activity [8]: Active
- Activity [9]: Active
- Activity [10]: Active
- Activity [11]: Active
- Activity [12]: Active
- MIC50 [13]: 0.53 µg/mL (≈ 1.05 µM)
- Activity [14]: Active
- Activity [15]: Dose-dependent-effect
- Activity [16]: Dose-dependent-effect
- Activity [17]: Active
- Activity [18]: Active
- MIC50 [19]: 10.9 µg/mL (≈ 21.6 µM)
- Activity [20]: Active
- Activity [21]: Active; Better Than That Of Fluconazole Group
